In ChEMBL document CHEMBL1157295, “Polyacylated oligosaccharides from medicinal Mexican morning glory species as antibacterials and inhibitors of multidrug resistance in Staphylococcus aureus” (2006):
Converted amounts (≈) assume the structure as drawn.

Columns and labels:
Assay type in all cases: functional
Staphylococcus aureus [1] = test: Antimicrobial activity against TetK multidrug efflux pump possessing Staphylococcus aureus XU-212 by standard microdilution method
Procedure, shortened: (§1)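 Broth microdilution per NCCLS guidelines, at least in duplicate, in cation-adjusted Mueller-Hinton broth (20 mg/L Ca2+, 10 mg/L Mg2+). Strains were grown first on nutrient agar. Inoculum of 5 × 10^5 cfu was set in 0.9% saline against a McFarland standard. Compounds were dissolved in DMSO and given as 2-fold serial dilutions, final 1–512 µg/mL, with at most 3.125% v/v DMSO. MIC is the lowest concentration showing no visible growth.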

Staphylococcus aureus [2] = test: Antimicrobial activity against epidemic methicillin-resistant Staphylococcus aureus 15 by standard microdilution method
Procedure, shortened: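 Broth microdilution following NCCLS guidelines, at least in duplicate, against EMRSA-15 (mecA) precultured on nutrient agar. Medium was cation-adjusted Mueller-Hinton broth with 20 mg/L Ca2+ and 10 mg/L Mg2+. Inoculum was 5 × 10^5 cfu in 0.9% saline, set against a McFarland standard. Compounds were dissolved in DMSO (final ≤3.125% v/v) and tested at 1–512 µg/mL in 2-fold series. MIC was the lowest concentration with no visible growth.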

Staphylococcus aureus [3] = test: Antimicrobial activity against Staphylococcus aureus ATCC 25923 by standard microdilution method; procedure, shortened: as §1
[4] = tested on: Mycobacterium tuberculosis; test: Antimicrobial activity against Mycobacterium tuberculosis
Staphylococcus aureus [5] = test: Antimicrobial activity against Staphylococcus aureus ATCC 6538

Row | Structure (SMILES) | MIC (Staphylococcus aureus [1]) [mg/L] | MIC (Staphylococcus aureus [2]) [mg/L] | MIC (Staphylococcus aureus [3]) [mg/L] | MIC [4] [mg/L] | MIC (Staphylococcus aureus [5]) [mg/L]
1 | CCCCC[C@H](CCCCCCCCCC(=O)OC[C@H]1O[C@H]2O[C@H]3[C@H](O[C@@H](CCCCC)CCCCCCCCCC(=O)O[C@H]4[C@H](O[C@@H]2[C@@H](O)[C@@H]1O)O[C@H](C)[C@@H](O)[C@@H]4O)O[C@H](C)[C@H](O)[C@@H]3O)O[C@@H]1O[C@H](C)[C@H](O)[C@H](O)[C@H]1O[C@@H]1O[C@H](CO)[C@@H](O)[C@H](O)[C@H]1O[C@@H]1O[C@H](C)[C@@H](O)[C@H](O)[C@H]1O [TRICOLORIN J] | > 256 | > 256 | > 256 |  | 
2 | C/C=C(\C)C(=O)O[C@H]1[C@H](O)[C@@H](O)[C@H](O[C@@H]2[C@H]3OC(=O)CCCCCCCCC[C@H](CCCCC)O[C@@H]4O[C@H](C)[C@@H](O)[C@H](O)[C@H]4O[C@@H]4O[C@H](COC(=O)[C@@H](C)[C@H](C)O)[C@@H](O)[C@H](O)[C@H]4O[C@H](O[C@H]2C)[C@@H]3OC(=O)C(C)C)O[C@@H]1C [ORIZABIN XIII] | 32 (≈ 28.9 µM) | 8 (≈ 7.22 µM) | 8 (≈ 7.22 µM) |  | 
3 | C/C=C(\C)C(=O)O[C@H]1[C@H](O)[C@@H](O)[C@H](O[C@@H]2[C@H]3OC(=O)CCCCCCCCC[C@H](CCCCC)O[C@@H]4O[C@H](C)[C@@H](O)[C@H](O)[C@H]4O[C@@H]4O[C@H](CO)[C@@H](OC(=O)[C@H](C)[C@@H](C)O)[C@H](O)[C@H]4O[C@H](O[C@H]2C)[C@@H]3OC(=O)[C@@H](C)CC)O[C@@H]1C [ORIZABIN IX] | > 512 | 256 (≈ 228 µM) | > 512 |  | 
4 | CCCCC[C@H]1CCCCCCCCCC(=O)O[C@H]2[C@H](O)[C@@H](CO)O[C@@H](O[C@H]3[C@H](O1)O[C@H](C)[C@H](O)[C@@H]3O)[C@@H]2O[C@@H]1O[C@@H](C)[C@H](OC(=O)[C@H](C)[C@@H](C)O)[C@@H](O[C@@H]2O[C@@H](C)[C@H](O)[C@@H](O)[C@H]2O)[C@H]1OC(=O)[C@@H](C)CC [TRICOLORIN C] | 16 (≈ 15.4 µM) | 32 (≈ 30.8 µM) | 32 (≈ 30.8 µM) | 16 (≈ 15.4 µM) | 1 (≈ 0.962 µM)
5 | C/C=C(\C)C(=O)O[C@H]1[C@H](O)[C@@H](O)[C@H](O[C@@H]2[C@H]3OC(=O)CCCCCCCCC[C@H](CCCCC)O[C@@H]4O[C@H](C)[C@@H](O)[C@H](O)[C@H]4O[C@@H]4O[C@H](CO)[C@@H](O)[C@H](O)[C@H]4O[C@H](O[C@H]2C)[C@@H]3OC(=O)[C@@H](C)CC)O[C@@H]1C [SCAMMONIN I] | 128 (≈ 125 µM) | 32 (≈ 31.3 µM) | 32 (≈ 31.3 µM) |  | 
6 | C/C=C(\C)C(=O)O[C@H]1[C@H](O)[C@@H](O)[C@H](O[C@@H]2[C@H]3OC(=O)CCCCCCCCC[C@H](CCCCC)O[C@@H]4O[C@H](C)[C@@H](O)[C@H](O)[C@H]4O[C@@H]4O[C@H](COC(=O)C(C)C)[C@@H](O)[C@H](O)[C@H]4O[C@H](O[C@H]2C)[C@@H]3OC(=O)[C@@H](C)[C@H](C)O)O[C@@H]1C [ORIZABIN XI] | 32 (≈ 28.9 µM) | 4 (≈ 3.61 µM) | 16 (≈ 14.4 µM) |  | 
7 | CCCCC[C@H]1CCCCCCCCCC(=O)O[C@H]2[C@H](O[C@H]3[C@H](O[C@H]4[C@H](O1)O[C@H](C)[C@H](O)[C@@H]4O)O[C@H](CO)[C@@H](O)[C@@H]3O)O[C@H](C)[C@@H](O)[C@@H]2O [TRICOLORIN F] | > 512 | > 512 | > 512 |  | 
8 | C/C=C(\C)C(=O)O[C@H]1[C@H](O)[C@@H](O)[C@H](O[C@@H]2[C@H]3OC(=O)CCCCCCCCC[C@H](CCCCC)O[C@@H]4O[C@H](C)[C@@H](O)[C@H](O)[C@H]4O[C@@H]4O[C@H](COC(=O)[C@H](C)[C@@H](C)O)[C@@H](O)[C@H](O)[C@H]4O[C@H](O[C@H]2C)[C@@H]3OC(=O)[C@@H](C)CC)O[C@@H]1C [ORIZABIN XVI] | 128 (≈ 114 µM) | 8 (≈ 7.13 µM) | 8 (≈ 7.13 µM) |  | 
9 | CCCCC[C@H]1CCCCCCCCCC(=O)O[C@@H]2[C@@H](O[C@@H]3O[C@H](C)[C@@H](OC(=O)[C@@H](C)CC)[C@H](O)[C@H]3O)[C@H](C)O[C@@H](O[C@H]3[C@H](O[C@H]4[C@H](O1)O[C@H](C)[C@@H](O)[C@@H]4O)O[C@H](COC(=O)[C@@H](C)CC)[C@@H](O)[C@@H]3O)[C@@H]2OC(=O)[C@H](C)[C@@H](C)O [ORIZABIN XVIII] | 64 (≈ 57 µM) | 64 (≈ 57 µM) | 32 (≈ 28.5 µM) |  | 
10 | CCCCC[C@H]1CCCCCCCCCC(=O)O[C@@H]2[C@@H](O[C@@H]3O[C@H](C)[C@@H](OC(=O)[C@@H](C)CC)[C@H](O)[C@H]3O)[C@H](C)O[C@@H](O[C@H]3[C@H](O[C@H]4[C@H](O1)O[C@H](C)[C@@H](O)[C@@H]4O)O[C@H](COC(=O)[C@H](C)[C@@H](C)O)[C@@H](O)[C@@H]3O)[C@@H]2OC(=O)[C@@H](C)CC [ORIZABIN XX] | > 512 | 32 (≈ 28.5 µM) | 64 (≈ 57 µM) |  | 
11 | CCCCC[C@H]1CCCCCCCCCC(=O)O[C@@H]2[C@@H](O[C@@H]3O[C@H](C)[C@@H](O)[C@H](O)[C@H]3O)[C@H](C)O[C@@H](O[C@H]3[C@H](O[C@H]4[C@H](O1)O[C@H](C)[C@@H](O)[C@@H]4O)O[C@H](CO)[C@@H](O)[C@@H]3O)[C@@H]2OC(=O)[C@@H](C)CC [SCAMMONIN II] | 512 (≈ 545 µM) | 128 (≈ 136 µM) | 256 (≈ 273 µM) |  | 
12 | C/C=C(\C)C(=O)O[C@H]1[C@H](O)[C@@H](O)[C@H](O[C@@H]2[C@H]3OC(=O)CCCCCCCCC[C@H](CCCCC)O[C@@H]4O[C@H](C)[C@@H](O)[C@H](O)[C@H]4O[C@@H]4O[C@H](COC(=O)[C@@H](C)CC)[C@@H](O)[C@H](O)[C@H]4O[C@H](O[C@H]2C)[C@@H]3OC(=O)[C@@H](C)[C@H](C)O)O[C@@H]1C [ORIZABIN XV] | 512 (≈ 457 µM) | 16 (≈ 14.3 µM) | 128 (≈ 114 µM) |  | 
13 | C/C=C(\C)C(=O)O[C@H]1[C@H](O)[C@@H](O)[C@H](O[C@@H]2[C@H]3OC(=O)CCCCCCCCC[C@H](CCCCC)O[C@@H]4O[C@H](C)[C@@H](O)[C@H](O)[C@H]4O[C@@H]4O[C@H](COC(=O)[C@@H](C)CC)[C@@H](O)[C@H](O)[C@H]4O[C@H](O[C@H]2C)[C@@H]3OC(=O)[C@H](C)[C@@H](C)O)O[C@@H]1C [ORIZABIN XIV] | 64 (≈ 57.1 µM) | 8 (≈ 7.13 µM) | 16 (≈ 14.3 µM) |  | 
14 | C/C=C(\C)C(=O)O[C@H]1[C@H](O)[C@@H](O)[C@H](O[C@@H]2[C@H]3OC(=O)CCCCCCCCC[C@H](CCCCC)O[C@@H]4O[C@H](C)[C@@H](O)[C@H](O)[C@H]4O[C@@H]4O[C@H](COC(=O)[C@H](C)[C@@H](C)O)[C@@H](O)[C@H](O)[C@H]4O[C@H](O[C@H]2C)[C@@H]3OC(=O)C(C)C)O[C@@H]1C [ORIZABIN XII] | > 512 | 512 (≈ 462 µM) | > 512 |  | 
15 | CCCCC[C@H]1CCCCCCCCCC(=O)O[C@@H]2[C@@H](O[C@@H]3O[C@H](C)[C@@H](OC(=O)[C@@H](C)CC)[C@H](O)[C@H]3O)[C@H](C)O[C@@H](O[C@H]3[C@H](O[C@H]4[C@H](O1)O[C@H](C)[C@@H](O)[C@@H]4O)O[C@H](COC(=O)[C@@H](C)CC)[C@@H](O)[C@@H]3O)[C@@H]2OC(=O)[C@@H](C)[C@H](C)O [ORIZABIN XIX] | 512 (≈ 456 µM) | 256 (≈ 228 µM) | 128 (≈ 114 µM) |  | 
16 | C/C=C(\C)C(=O)O[C@H]1[C@H](O)[C@@H](O)[C@H](O[C@@H]2[C@H]3OC(=O)CCCCCCCCC[C@H](CCCCC)O[C@@H]4O[C@H](C)[C@@H](O)[C@H](O)[C@H]4O[C@@H]4O[C@H](COC(=O)C(C)C)[C@@H](O)[C@H](O)[C@H]4O[C@H](O[C@H]2C)[C@@H]3OC(=O)[C@H](C)[C@@H](C)O)O[C@@H]1C [ORIZABIN X] | 32 (≈ 28.9 µM) | 4 (≈ 3.61 µM) | 16 (≈ 14.4 µM) |  | 
17 | C/C=C(\C)C(=O)O[C@H]1[C@H](O)[C@@H](O)[C@H](O[C@@H]2[C@H]3OC(=O)CCCCCCCCC[C@H](CCCCC)O[C@@H]4O[C@H](C)[C@@H](O)[C@H](O)[C@H]4O[C@@H]4O[C@H](COC(=O)[C@@H](C)[C@H](C)O)[C@@H](O)[C@H](O)[C@H]4O[C@H](O[C@H]2C)[C@@H]3OC(=O)[C@@H](C)CC)O[C@@H]1C [ORIZABIN XVII] | 32 (≈ 28.5 µM) | 8 (≈ 7.13 µM) | 8 (≈ 7.13 µM) |  | 
18 | CCn1cc(C(=O)O)c(=O)c2cc(F)c(N3CCNCC3)cc21 [NORFLOXACIN] | 16 (≈ 50.1 µM) | 0.5 (≈ 1.57 µM) | 2 (≈ 6.26 µM) |  | 
19 | CCCCC[C@H]1CCCCCCCCCC(=O)O[C@@H]2[C@@H](O[C@@H]3O[C@H](C)[C@@H](OC(=O)[C@@H](C)CC)[C@H](O)[C@H]3O)[C@H](C)O[C@@H](O[C@H]3[C@H](O[C@H]4[C@H](O1)O[C@H](C)[C@@H](O)[C@@H]4O)O[C@H](COC(=O)[C@@H](C)[C@H](C)O)[C@@H](O)[C@@H]3O)[C@@H]2OC(=O)[C@@H](C)CC [ORIZABIN XXI] | 64 (≈ 57 µM) | 16 (≈ 14.2 µM) | 8 (≈ 7.12 µM) |  | 
20 | CN(C)[C@@H]1C(O)=C(C(N)=O)C(=O)[C@@]2(O)C(O)=C3C(=O)c4c(O)cccc4[C@@](C)(O)[C@H]3C[C@@H]12 [TETRACYCLINE] | 64 (≈ 144 µM) | 0.15 (≈ 0.338 µM) | 0.08 (≈ 0.18 µM) |  | 
